M1 ag = M1 muscarinic receptor agonism. 3% of 64,000 active. CHO-M1 cells, Fluo-4 calcium fluorescence, agonist mode; active compounds read high. AID 626. B-score at 10 µM;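 active = fluorescence rise, raw or as B-score row- and column-corrected plate score, outside the 99.7% band of its plate's samples, either direction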
HePTP inhibitor = inhibitors of human HePTP phosphatase; P35236; recombinant HePTP phosphatase activity, OD absorbance; inhibition, % at 20 µM; 0.64% of 110,000 active; AID 521; in the data active = inhibition above about 50%;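 also: plate controls were vehicle for no effect and reference inhibitor for full effect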
SF1 activator = activates the human nuclear receptor SF-1; activation, % at 10 µM; 1.9% of 65,000 active; CHO-K1 Gal4-SF-1 LBD luciferase reporter; % increase over DMSO SF-1-specific signal; AID 522;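 active = activation above the mean activation of all tested compounds plus 3 SD, cut at about 50% in these data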
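Compound – one dose, 10 µM compound, 1% DMSO · Test system – transient Gal4-SF-1 LBD reporter, CHO-K1 · Input – 4,000 cells in each well · Read-out basis – percent activation relative to DMSO median and mock-transfected background · Replicates – single measurement per compound · Technique – steady-glow luciferase luminescence, read after 15 min reagent incubation · Timing – 20 h compound treatment, 37 °C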
RORA act = activates the human nuclear receptor RORA | CHO-K1 Gal4-RORA LBD luciferase reporter, luminescence; percent increase over mock-subtracted basal signal | activation, % at 10 µM | 1.5% of 65,000 active;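 active = activation above the mean of all tested compounds plus 3 SD, cut at about 49% in these data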;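 also: 0% = DMSO-treated RORA cells and 100% = added signal equal to DMSO minus mock-transfected cells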
M1 antag = antagonists of rat M1 muscarinic receptor | CHO-M1 cells, Fluo-4 calcium, ACh EC80 antagonist mode; active compounds read low | 3.4% of 64,000 active | B-score at 10 µM;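 active = calcium fluorescence response, raw or row-and-column corrected B-score, differing from the plate sample mean either way at a set confidence level, mostly lower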
D1 mod = allosterically modulates the human D1 dopamine receptor; 5.9% of 58,000 active; AID 641; P21728; B-score at 10 µM; HEK293 D1, CRE-luciferase, dopamine EC30 potentiation; actives deviate in either direction;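 active = luminescence count or its row- and column-corrected plate score outside the 99.7% band of the plate's sample wells, on either side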
Target sequence (P21728 whole entry, looked up): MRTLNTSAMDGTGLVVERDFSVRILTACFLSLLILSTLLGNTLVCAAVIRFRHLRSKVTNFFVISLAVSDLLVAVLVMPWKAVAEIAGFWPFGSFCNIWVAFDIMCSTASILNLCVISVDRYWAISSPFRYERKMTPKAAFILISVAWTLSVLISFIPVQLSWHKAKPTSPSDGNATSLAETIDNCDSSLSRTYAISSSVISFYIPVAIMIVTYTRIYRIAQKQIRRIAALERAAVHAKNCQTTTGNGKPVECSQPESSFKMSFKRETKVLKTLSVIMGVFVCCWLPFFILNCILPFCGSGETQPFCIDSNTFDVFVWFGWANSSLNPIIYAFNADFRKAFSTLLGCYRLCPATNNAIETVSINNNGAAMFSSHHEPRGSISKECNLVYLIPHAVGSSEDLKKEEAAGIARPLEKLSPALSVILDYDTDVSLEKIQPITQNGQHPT
M1 antag conf = confirmation of rat M1 muscarinic receptor antagonists | 43% of 1,700 active | CHO-M1 cells, Fluo-4 calcium, ACh EC80 antagonism; active compounds read low | calcium response (max-min fluorescence) at 10 µM | AID 677 | shares compounds with M1 antag;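 active = calcium response below the same-plate mean of wells given acetylcholine alone at its 80%-effect dose, minus 3 SD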;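 also: raw fluorescence intensity difference in arbitrary instrument units and not normalized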
mGluR4 antag = mGluR4 (human) activity, M1 antagonist secondary assay; fluorescence response (max-min) at 10 µM; 0.9% of 1,700 active; shares compounds with M1 antag; AID 678; CHO-mGluR4 calcium flux, Fluo-4 fluorescence, glutamate EC80; active compounds read low;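 active = fluorescence response below the plate's average for near-maximal glutamate wells, less 3 SD of those wells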;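 also: raw unnormalized fluorescence span taken in the window right after glutamate addition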
* marks the source's active call; other numbers are inactive results; . = not tested or not shown. This is a sample that favours compounds with a hit; in the whole collection about 8.2% have one here.

SMILES | M1 ag | HePTP inhibitor | SF1 activator | RORA act | M1 antag | D1 mod | M1 antag conf | mGluR4 antag
Cc1onc(-c2c(F)cccc2Cl)c1C(=O)NC1=NCCS1 | 1.3 | 5 | 1 | -16 | -0.64 | 0.32 | . | .
Fc1ccc(-c2ccc(/C=N/n3cnnc3)o2)cc1 | . | 6 | . | . | . | . | . | .
CC(=O)Nc1cc2nn(-c3ccccc3)nc2cc1Cl | -0.024 | 5 | 11 | 13 | -0.25 | -0.47 | . | .
O=C(NCCCN1CCc2ccccc2C1)C1CCN(c2nnc(-n3cccc3)s2)CC1 | -0.096 | -9 | -12 | -15 | -2.9* | . | 337* | 209
Cc1cc(NC(=O)COC(=O)c2c(C)nn(-c3ccccc3)c2C)no1 | -0.0026 | -6 | -9 | -6 | 0.35 | 0.24 | . | .
CCOC(=O)C1CCCN(CC(=O)Nc2c(C(=O)OC)[nH]c3ccccc23)C1 (stereo not drawn) | -0.11 | 1 | 13 | 10 | -5.8* | 1.3 | 552* | 147
CC(C)CCSc1nc(N2CCOCC2)c2c(c1C#N)CC(C)(C)OC2 | -0.92 | 1 | 1 | 13 | 1.2 | 0.94 | . | .
CCCN(CCO)Cc1cccc(Cl)c1 | -0.013 | 10 | 10 | -13 | -2.6* | -0.0055 | 715 | 194
Cn1c(-c2ccc3c(c2)OCO3)cnc1NCc1cccc(Cl)c1 | -1.2 | -1 | -3 | 6 | -17* | -1.8 | 109* | 221
Cc1cccc(Nc2ccccc2C(=O)OCC(=O)N2CCOCC2)c1C | 1 | 5 | -4 | -23 | -4.2* | -0.22 | 531 | 205
CCOC(=O)c1ccc(Nc2nnc3nc(C)cc(C)n23)cc1 | -0.71 | 4 | -3 | -9 | -1.2* | 0.25 | 466 | 214
Cc1c(C(=O)N2CCCCCC2)oc2ccccc12 | -0.51 | 7 | -3 | -5 | -0.5 | -0.039 | . | .
Cn1c(SCC(=O)c2cc3ccccc3o2)nnc1-c1ccccc1 | -0.055 | 7 | 4 | 16 | -2* | 0.86 | 680 | 261
CCCCn1c(=O)[nH]c2ccccc21 | -2.2 | 8 | -13 | -12 | -2.4* | -0.47 | 674 | 225
CC1=C(C(=O)Nc2ccc(Br)cc2)C(c2ccc(C)cc2)NC(=O)N1 (stereo not drawn) | . | -3 | . | . | . | . | . | .
CC(NC(=O)Nc1nnc(C(F)(F)F)s1)(C(F)(F)F)C(F)(F)F | 4.1 | -3 | -94 | -94 | -1.3* | -3.6 | 513* | 290
CC(C)C[C@H](NC(=O)OC(C)(C)C)c1nnc(SCC(=O)Nc2ccc(Br)cc2)o1 | 0.019 | 4 | 5 | 24 | -3.1* | 0.45 | 555 | 182
Cc1ccc2c(CC(=O)OCn3nnc4ccccc4c3=O)coc2c1 | -0.58 | 1 | 6 | 5 | -4.9* | 0.081 | 323* | 232
CN1CCN(CCCNC(=O)c2ccc(CS(=O)(=O)c3ccc(Br)cc3)o2)CC1 | 0.89 | -5 | -16 | 13 | 0.49 | -0.41 | . | .
CC(C)COC(=O)c1ccc(NC(=O)COc2ccc(Cl)cc2Cl)cc1 | . | 0 | . | . | . | . | . | .
COC(=O)c1ccc(OCCN2C3=NCCN3c3ccccc32)cc1 | -0.32 | 9 | 0 | 18 | -9* | . | 440* | 241
COC(=O)c1[nH]c2ccc(C)cc2c1NC(=O)CCN1CCN(Cc2ccc3c(c2)OCO3)CC1 | -0.024 | -3 | -11 | 5 | -20* | 0.75 | 38* | 226
CC1CCCCN1CCNC(=O)c1cc2c(-c3ccccc3F)nn(C)c2s1 (stereo not drawn) | -0.1 | 0 | 14 | 3 | -5.5* | -5.7* | 374* | 207
CCN(CC)S(=O)(=O)c1ccc(NS(=O)(=O)c2cccc(C)c2)cc1 | -0.13 | 6 | 0 | -12 | -2.6* | 0.52 | 581 | 251
C=CCOc1ccc(C(c2c(C)[nH]n(-c3ccccc3)c2=O)c2c(C)[nH]n(-c3ccccc3)c2=O)cc1 | . | -13 | . | . | . | . | . | .
SMILES | M1 ag | HePTP inhibitor | SF1 activator | RORA act | M1 antag | D1 mod | M1 antag conf | mGluR4 antag
O=C(CN1CCN(Cc2ccc3c(c2)OCO3)CC1)N1CCc2[nH]c3ccccc3c2C1 | -0.78 | 6 | 0 | -17 | -1.7 | -0.75 | . | .
N#CC1=C(C2CC2)CC(c2ccccc2)C(C#N)=C1N (stereo not drawn) | 1.9 | 4 | -11 | 3 | 0.21 | -2 | . | .
O=C(NC1CCCCC1)c1ccc(S(=O)(=O)N2CCOCC2)cc1 | -0.43 | 10 | -10 | 14 | -0.12 | -0.35 | . | .
Cc1n[nH]c(C)c1CCC(=O)N/N=C\c1ccc(Cl)c(Cl)c1 | . | -3 | . | . | . | . | . | .
Cc1ccc2nc(NC3=NCN(CCN4CCOCC4)CN3)nc(C)c2c1 | 0.77 | 10 | -4 | 8 | -2.6* | -0.011 | 317* | 233
Cc1ccc2nsnc2c1S(=O)(=O)NCc1cccnc1 | . | 4 | 0 | -3 | . | -0.42 | . | .
O=C(COc1c(F)c(F)cc(F)c1F)NC(=O)NC1CCCC1 | 0.039 | 6 | 8 | 22 | -12* | 0.78 | 223* | 233
O=C(CN1CCN(Cc2ccc3c(c2)OCO3)CC1)N1CCc2[nH]c3ccc(F)cc3c2C1 | -0.93 | 4 | 3 | 15 | -3.8* | -1.8 | 477 | 210
CN1CCCCc2c1nc1c(c2N)CCCC1 | -0.72 | 16 | 20 | 9 | -2.5* | 0.015 | 509 | 264
CCC(=O)N1CCc2cc(S(=O)(=O)N3CCc4ccccc4C3)ccc21 | 0 | 0 | 12 | -17 | 0.15 | 0.63 | . | .
CC1CCCN(C(=O)COC(=O)c2n[nH]c3ccccc23)C1 (stereo not drawn) | 0.16 | -3 | 37 | -2 | -9.6* | 0.34 | 670 | 241
CCc1cccc(NC(=O)C(C)Oc2ccc(Cl)cc2Cl)c1 (stereo not drawn) | . | 7 | . | . | . | . | . | .
CC(C)CCNC(=O)C(=O)Nc1nccs1 | . | 7 | . | . | . | . | . | .
Cc1ccc(CS(=O)(=O)CCC(=O)NCc2ccc3c(c2)OCO3)cc1 | 0.2 | 7 | 8 | -9 | 0.29 | -0.11 | . | .
O=C(OCC1CCCN2CCCCC12)c1ccc2c(c1)OCO2 (stereo not drawn) | 0.51 | 6 | -13 | -13 | -4.8* | -0.27 | 448 | 196
COc1ccc(OC)c(S(=O)(=O)N2CCN(C34CC5CC(CC(C5)C3)C4)CC2)c1 | -0.39 | 2 | 0 | 15 | -4.6* | 0.022 | 477* | 230
Cc1cc(C)n(-c2ccc(C(=O)OCC(=O)N(CC(C)C)C3CCS(=O)(=O)C3)cc2)n1 (stereo not drawn) | -1.7 | -2 | 0 | 8 | -2.5* | 0.19 | 595 | 220
CC(=O)OCn1nnc2ccccc2c1=O | 0.52 | . | -1 | 8 | 0.42 | 0.18 | . | .
